pKi: −log10 of the molar value.

In one assay the test system is CAKI-1. The assay can be described thus: Growth inhibition of human CAKI-1 cells assessed as cell growth at 10^-5 M after 48 hrs by sulforhodamine B assay relative to control. It is filed as functional. Particulars: CAKI-1, 48 h, read-out: Activity. Put shortly:
(§1)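 NCI-60 single-dose screen at 10^-5 M. Cells grown in RPMI 1640 with 5% FBS and 2 mM L-glutamine, plated at 5,000–40,000 cells/well according to doubling time, and preincubated 24 h at 37°C, 5% CO2. Compound dissolved in DMSO and added. Exposure 48 h. Adherent cells fixed with cold TCA (10% final), suspension cells with 16% final TCA. Read-out is 0.4% SRB staining, dye solubilised in 10 mM Tris, absorbance at 515 nm. Percent growth is calculated against the time-zero plate and untreated control.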
Background: In SRB staining, fixed cells bind dye roughly in proportion to their protein.

Another assay deals with ACHN. In words: Growth inhibition of human ACHN cells assessed as cell growth at 10^-5 M after 48 hrs by sulforhodamine B assay relative to control. It is filed as functional. To be noted: read-out: Activity. Put shortly: as §1
Assay [1] can be described thus: Growth inhibition of human NCI-ADR-RES cells assessed as cell growth at 10^-5 M after 48 hrs by sulforhodamine B assay relative to control. The assay is classed as functional. To be noted: read-out: Activity. Put shortly: as §1
The next assay has as its system OVCAR-3. The assay can be described thus: Growth inhibition of human OVCAR3 cells assessed as cell growth at 10^-5 M after 48 hrs by sulforhodamine B assay relative to control. It is filed as functional. To be noted: OVCAR-3, 48 h, read-out: Activity. Put shortly: as §1
A further assay deals with UACC-62. In words: Growth inhibition of human UACC62 cells assessed as cell growth at 10^-5 M after 48 hrs by sulforhodamine B assay relative to control. The assay is classed as functional. Particulars: UACC-62, 48 h, read-out: Activity. Put shortly: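 NCI-60 single-dose screen, 10^-5 M final. Cells grown in RPMI 1640 with 5% FBS and 2 mM L-glutamine, seeded at 5,000–40,000 cells/well by doubling time. Preincubated 24 h at 37°C, 5% CO2. Compound in DMSO, diluted in medium with gentamicin, then 48 h exposure. Fixed with cold TCA, SRB stained, A515 read. Percent growth vs untreated control, time-zero plate corrected.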

The subject of the next assay is SF-539. The assay can be described thus: Growth inhibition of human SF539 cells assessed as cell growth at 10^-5 M after 48 hrs by sulforhodamine B assay relative to control. The assay is classed as functional. To be noted: SF-539, 48 h, read-out: Activity. Put shortly:
as §1

The subject of the next assay is SF-295. The assay can be described thus: Growth inhibition of human SF295 cells assessed as cell growth at 10^-5 M after 48 hrs by sulforhodamine B assay relative to control. The assay is classed as functional. Particulars: SF-295, 48 h, read-out: Activity. The procedure, abridged: as §1
The next assay concerns SF-268. In words: Growth inhibition of human SF268 cells assessed as cell growth at 10^-5 M after 48 hrs by sulforhodamine B assay relative to control. The assay is classed as functional. Particulars: SF-268, 48 h, read-out: Activity. The procedure, abridged: as §1
For a further assay, the system named is COLO 205. In words: Growth inhibition of human COLO205 cells assessed as cell growth at 10^-5 M after 48 hrs by sulforhodamine B assay relative to control. It is filed as functional. To be noted: COLO 205, 48 h, read-out: Activity. Put shortly: as §1
A further assay deals with NCI-H322M. In words: Growth inhibition of human NCI-H322M cells assessed as cell growth at 10^-5 M after 48 hrs by sulforhodamine B assay relative to control. The assay is classed as functional. To be noted: read-out: Activity. Put shortly: as §1
A further assay concerns NCI-H226. The assay can be described thus: Growth inhibition of human NCI-H226 cells assessed as cell growth at 10^-5 M after 48 hrs by sulforhodamine B assay relative to control. It is filed as functional. To be noted: NCI-H226, 48 h, read-out: Activity. The procedure, abridged:
as §1

The next assay relates to RPMI-8226. In words: Growth inhibition of human RPMI8226 cells assessed as cell growth at 10^-5 M after 48 hrs by sulforhodamine B assay relative to control. The assay is classed as functional. To be noted: RPMI-8226, 48 h, read-out: Activity. Put shortly:
as §1

For a further assay, the system named is K562. In words: Growth inhibition of human K562 cells assessed as cell growth at 10^-5 M after 48 hrs by sulforhodamine B assay relative to control. It is filed as functional. Particulars: K562, 48 h, read-out: Activity. Put shortly:
as §1

A further assay deals with T1, Vitamin D3 receptor (Homo sapiens, UniProt P11473).
T1 sequence (P11473 whole entry): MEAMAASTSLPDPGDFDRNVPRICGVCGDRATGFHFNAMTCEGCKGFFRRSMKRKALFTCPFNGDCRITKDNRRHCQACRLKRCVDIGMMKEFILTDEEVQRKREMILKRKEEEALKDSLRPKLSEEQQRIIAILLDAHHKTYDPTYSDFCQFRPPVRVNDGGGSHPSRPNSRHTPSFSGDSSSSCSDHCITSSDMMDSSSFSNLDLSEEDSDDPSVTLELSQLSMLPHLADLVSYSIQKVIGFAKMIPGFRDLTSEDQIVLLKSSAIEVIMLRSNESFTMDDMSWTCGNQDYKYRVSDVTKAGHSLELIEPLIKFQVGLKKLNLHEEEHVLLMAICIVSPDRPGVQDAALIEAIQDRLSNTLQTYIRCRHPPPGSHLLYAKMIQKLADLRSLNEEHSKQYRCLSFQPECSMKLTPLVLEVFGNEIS
The assay can be described thus: Inhibition of human vitamin D3 receptor.

Another assay deals with CCRF-CEM. In words: Growth inhibition of human CCRF-CEM cells assessed as cell growth at 10^-5 M after 48 hrs by sulforhodamine B assay relative to control. Particulars: read-out: Activity. It is filed as functional. Put shortly: as §1
In a further assay the test system is HL-60(TB). The assay can be described thus: Growth inhibition of human HL-60(TB) cells assessed as cell growth at 10^-5 M after 48 hrs by sulforhodamine B assay relative to control. To be noted: HL-60, 48 h, read-out: Activity. The assay is classed as functional. The procedure, abridged: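 NCI-60 one-dose screen at 10^-5 M. Cells were grown in RPMI 1640 with 5% FBS and 2 mM L-glutamine and plated at 5,000–40,000 cells/well. They were preincubated 24 h at 37°C under 5% CO2, then exposed for 48 h. Suspension cells were fixed with 80% TCA (16% final) and stained with 0.4% SRB, read at 515 nm. Percent growth is versus untreated control, corrected for time-zero.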

In assay [2] the target is Proto-oncogene tyrosine-protein kinase Src (Homo sapiens, UniProt P12931). In words: Inhibition of human SRC.
Proto-oncogene tyrosine-protein kinase Src, sequence (P12931 2-536 limits assumed): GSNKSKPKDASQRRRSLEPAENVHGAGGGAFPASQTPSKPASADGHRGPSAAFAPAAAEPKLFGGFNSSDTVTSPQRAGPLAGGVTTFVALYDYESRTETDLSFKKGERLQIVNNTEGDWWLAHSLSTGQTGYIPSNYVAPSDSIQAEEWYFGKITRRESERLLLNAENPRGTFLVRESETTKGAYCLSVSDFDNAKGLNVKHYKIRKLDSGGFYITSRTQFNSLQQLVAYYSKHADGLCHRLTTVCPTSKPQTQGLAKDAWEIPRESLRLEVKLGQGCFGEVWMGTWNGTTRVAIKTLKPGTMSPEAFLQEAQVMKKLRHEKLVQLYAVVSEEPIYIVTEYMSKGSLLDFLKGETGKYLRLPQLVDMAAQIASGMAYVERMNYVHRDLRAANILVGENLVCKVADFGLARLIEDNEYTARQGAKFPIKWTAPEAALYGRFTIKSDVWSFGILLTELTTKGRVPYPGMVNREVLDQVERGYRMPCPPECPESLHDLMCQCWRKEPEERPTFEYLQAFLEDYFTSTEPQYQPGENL
A short description of assay [3]: Growth inhibition of human Hs 578T cells assessed as cell growth at 10^-5 M after 48 hrs by sulforhodamine B assay relative to control. The assay is classed as functional. To be noted: read-out: Activity. The procedure, abridged:
as §1

A further assay deals with DU-145. In words: Growth inhibition of human DU145 cells assessed as cell growth at 10^-5 M after 48 hrs by sulforhodamine B assay relative to control. The assay is classed as functional. Particulars: DU-145, 48 h, read-out: Activity. The procedure, abridged:
as §1

Take `N=c1scc(-c2ccc(Cl)cc2)n1CC(=O)N1CCN(c2ccccc2)CC1`: the growth at 10 µM turned out to be 93.3% in the assay on CAKI-1; 96.1% in the assay on ACHN; 98% in assay [1]; 113% in the assay on OVCAR-3; 98.1% in the assay on UACC-62; 100% in the assay with SF-539. Further, the growth at 10 µM with SF-295 came to 89.7%; in the assay on SF-268 it was 105%; in the assay with COLO 205 it was 105%; in the assay with NCI-H322M it was 99.8%; in the assay on NCI-H226, 92.2%; in the assay with RPMI-8226, 83.4%. Also, the growth at 10 µM was 84.8% in the assay on K562; 96.2% with CCRF-CEM; 89.8% in the assay with HL-60(TB); 106% in assay [3]; 114% with DU-145. In addition, the pKi (in general, −log10 of the Ki, conventionally taken in molar units) on Vitamin D3 receptor is 5.51; in assay [2], 5.72.

As for `N=c1scc(-c2ccccc2)n1CC(=O)N1CCN(c2ccccc2)CC1`, the growth at 10 µM with CAKI-1 was 87.5%; in the assay with ACHN, 83.4%; in [1] it was 86.5%; in the assay with OVCAR-3, 109%; in the assay with UACC-62, 93.5%; with SF-539 it was 97.2%. Also, the growth at 10 µM in the assay on SF-295 is 72.4%; in the assay with SF-268, 101%; in the assay with COLO 205 it was 102%; in the assay with NCI-H322M, 92.6%; in the assay on NCI-H226 it was 93.7%; with RPMI-8226, 92.1%. Further, the growth at 10 µM in the assay on K562 was 103%; in the assay on CCRF-CEM, 95.8%; with HL-60(TB) it was 99%; in assay [3], 96.5%; with DU-145, 111%. Moreover, the pKi was 5.80 on Vitamin D3 receptor and 4.85 in assay [2].

With `Cc1ccc(-c2csc(=N)n2CC(=O)N2CCN(C)CC2)cc1`, the growth at 10 µM in the assay with CAKI-1 was found to be 78%; with ACHN, 81.2%; in [1], 93.1%; in the assay on OVCAR-3 it was 108%; with UACC-62, 72.6%; in the assay with SF-539 it was 101%. Also, the growth at 10 µM turned out to be 83.4% with SF-295; 96.7% with SF-268; 106% in the assay with COLO 205; 104% in the assay with NCI-H322M; 93.1% with NCI-H226; 83.5% with RPMI-8226. In addition, the growth at 10 µM in the assay with K562 was determined as 82.9%; with CCRF-CEM, 87.1%; in the assay with HL-60(TB), 109%; in assay [3], 101%; in the assay on DU-145 it was 109%. The pKi on Vitamin D3 receptor is 4.77; in assay [2] it was 5.33.

Regarding `Cc1ccc(-c2csc(=N)n2CC(=O)N2CCOCC2)cc1`, the growth at 10 µM in the assay on CAKI-1 was 89.2%; in the assay with ACHN, 97.5%; in assay [1] it was 94.4%; in the assay on OVCAR-3 it was 108%; in the assay on UACC-62, 98.1%; in the assay on SF-539, 100%. Further, the growth at 10 µM in the assay on SF-295 came out at 83.6%; in the assay on SF-268 it was 101%; in the assay on COLO 205, 113%; in the assay with NCI-H322M it was 111%; in the assay with NCI-H226, 94.3%; in the assay with RPMI-8226, 92.8%. Also, the growth at 10 µM was found to be 100% with K562; 101% in the assay with CCRF-CEM; 93.2% in the assay with HL-60(TB); 118% in assay [3]; 108% in the assay on DU-145. Moreover, the figures for the pKi (at Vitamin D3 receptor; in assay [2]) were 4.86 and 4.88, respectively.

`CN1CCN(C(=O)Cn2c(-c3ccccc3)csc2=N)CC1`: the growth at 10 µM was found to be 70.4% in the assay with CAKI-1; 81.2% in the assay on ACHN; 92.6% in assay [1]; 95.4% in the assay with OVCAR-3; 85.9% in the assay with UACC-62; 98.7% in the assay with SF-539. Further, the growth at 10 µM in the assay on SF-295 came to 65.9%; in the assay with SF-268, 96.2%; in the assay with COLO 205, 103%; in the assay on NCI-H322M, 90.2%; in the assay on NCI-H226 it was 85.2%; in the assay with RPMI-8226, 92.5%. Further, the growth at 10 µM in the assay on K562 was determined as 98.2%; with CCRF-CEM it was 97.6%; in the assay on HL-60(TB), 100%; in assay [3] it was 88.2%; with DU-145, 104%. Moreover, the figures for the pKi (on Vitamin D3 receptor; in [2]) were 4.55 and 5.10, respectively.

Source of the values: ChEMBL document CHEMBL2434944, “Novel acetamidothiazole derivatives: synthesis and in vitro anticancer evaluation” (Eur J Med Chem, 2013).
